Laboratory results: ChEMBL document CHEMBL1138172, “Selective irreversible inhibition of fructose 1,6-bisphosphate aldolase from Trypanosoma brucei” (J Med Chem, 2006)
Activity calls are given as the source filed them. No cut-off for these calls is given here.

Experiments:
[1] = target: T1, Fructose-bisphosphate aldolase, glycosomal (Trypanosoma brucei brucei) (UniProt P07752); assay: Residual activity against Trypanosoma brucei class1 Aldolase at 0.5 mM after 5 min
T1 sequence (whole entry): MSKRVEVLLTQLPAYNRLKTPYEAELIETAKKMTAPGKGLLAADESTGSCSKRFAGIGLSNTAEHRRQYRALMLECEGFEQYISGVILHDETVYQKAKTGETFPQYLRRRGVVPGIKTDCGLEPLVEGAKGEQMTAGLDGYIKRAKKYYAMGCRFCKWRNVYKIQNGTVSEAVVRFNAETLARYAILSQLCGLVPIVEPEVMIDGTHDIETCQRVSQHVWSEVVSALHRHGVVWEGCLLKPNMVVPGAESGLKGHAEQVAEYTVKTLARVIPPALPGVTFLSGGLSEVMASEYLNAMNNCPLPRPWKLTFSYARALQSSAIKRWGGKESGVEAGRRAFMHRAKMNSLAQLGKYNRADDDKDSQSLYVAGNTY

[2] = target: T1, Fructose-bisphosphate aldolase, glycosomal (Trypanosoma brucei brucei); assay: Protection of inhibitory activity by NBP against Trypanosoma brucei aldolase at 1 mM after 5 min; set-up: scale not given: the % may be the effect or the level left
[3] = target: T1, Fructose-bisphosphate aldolase, glycosomal (Trypanosoma brucei brucei); assay: Protection of inhibitory activity by FBP against Trypanosoma brucei aldolase at 10 mM after 5 min; set-up: scale not given: the % may be the effect or the level left
[4] = target: T2, Fructose-bisphosphate aldolase A (Oryctolagus cuniculus) (UniProt P00883); assay: Residual activity against rabbit muscle class1 Aldolase at 1 mM after 15 min; details: Muscle tissue
T2 sequence (whole entry): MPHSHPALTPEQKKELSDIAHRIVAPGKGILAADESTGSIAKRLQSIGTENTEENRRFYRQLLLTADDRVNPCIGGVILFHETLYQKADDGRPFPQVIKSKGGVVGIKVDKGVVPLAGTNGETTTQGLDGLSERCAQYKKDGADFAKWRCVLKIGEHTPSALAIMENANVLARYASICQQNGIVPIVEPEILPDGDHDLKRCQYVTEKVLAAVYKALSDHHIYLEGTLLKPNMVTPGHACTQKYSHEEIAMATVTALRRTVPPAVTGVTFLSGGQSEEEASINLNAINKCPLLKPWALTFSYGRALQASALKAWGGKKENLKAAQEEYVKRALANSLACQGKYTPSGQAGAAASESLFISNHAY

[5] = target: T2, Fructose-bisphosphate aldolase A (Oryctolagus cuniculus); assay: Residual activity against rabbit muscle class1 Aldolase at 0.1 mM after 15 min; details: Muscle tissue
[6] = target: T1, Fructose-bisphosphate aldolase, glycosomal (Trypanosoma brucei brucei); assay: Protection of inhibitory activity by HBP against Trypanosoma brucei aldolase at 0.1 mM after 5 min; set-up: scale not given: the % may be the effect or the level left
[7] = target: T1, Fructose-bisphosphate aldolase, glycosomal (Trypanosoma brucei brucei); assay: Protection of inhibitory activity by NBP against Trypanosoma brucei aldolase at 1 mM after 15 min; set-up: scale not given: the % may be the effect or the level left
[8] = target: T1, Fructose-bisphosphate aldolase, glycosomal (Trypanosoma brucei brucei); assay: Protection of inhibitory activity by DHAP against Trypanosoma brucei aldolase at 0.5 mM after 5 min; set-up: scale not given: the % may be the effect or the level left
[9] = target: T3, Aldolase (Plasmodium falciparum) (UniProt Q27744); assay: Residual activity against Plasmodium falciparum class1 Aldolase at 100 uM after 15 min
T3 sequence (whole entry): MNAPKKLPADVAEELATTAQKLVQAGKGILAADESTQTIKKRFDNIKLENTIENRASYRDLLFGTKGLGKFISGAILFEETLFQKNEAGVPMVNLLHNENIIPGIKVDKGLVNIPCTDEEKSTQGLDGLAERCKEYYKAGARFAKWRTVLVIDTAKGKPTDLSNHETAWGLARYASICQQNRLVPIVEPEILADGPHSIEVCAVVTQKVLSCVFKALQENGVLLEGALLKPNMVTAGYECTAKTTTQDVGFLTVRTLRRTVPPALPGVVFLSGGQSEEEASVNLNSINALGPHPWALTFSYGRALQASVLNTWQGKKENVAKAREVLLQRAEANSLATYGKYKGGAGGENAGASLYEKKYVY
In short: (§1)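 Aldolases from different sources, including mammalian (human liver) and protozoan parasite enzymes, were each incubated at 0.2 mg/mL with the inhibitor at 100 µM. Residual enzyme activity was then measured.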

[10] = target: T4, Fructose-bisphosphate aldolase, glycosomal (Trypanosoma brucei brucei, UniProt P07752); assay: Inhibition of Trypanosoma brucei class1 Aldolase
T4 sequence (P07752 whole entry): T1 sequence (whole entry)

[11] = target: T1, Fructose-bisphosphate aldolase, glycosomal (Trypanosoma brucei brucei); assay: Residual activity against Trypanosoma brucei class1 Aldolase at 0.5 mM after 15 min
[12] = target: T5, Fructose-1,6-bisphospate aldolase (Leishmania mexicana) (UniProt Q9U5N6); assay: Residual activity against Leishmania mexicana class1 Aldolase at 100 uM after 15 min; in short: as §1
T5 sequence (whole entry): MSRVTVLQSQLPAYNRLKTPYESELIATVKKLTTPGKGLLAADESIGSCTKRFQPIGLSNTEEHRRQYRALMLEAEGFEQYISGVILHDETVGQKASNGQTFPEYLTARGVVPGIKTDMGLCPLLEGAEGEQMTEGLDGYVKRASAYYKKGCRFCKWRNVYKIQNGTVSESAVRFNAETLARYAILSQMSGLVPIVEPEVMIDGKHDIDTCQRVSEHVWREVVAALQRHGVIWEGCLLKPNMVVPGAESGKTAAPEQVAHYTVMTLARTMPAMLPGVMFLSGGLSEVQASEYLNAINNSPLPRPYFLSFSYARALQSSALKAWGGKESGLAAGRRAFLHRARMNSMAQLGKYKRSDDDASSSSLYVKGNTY

[13] = target: T1, Fructose-bisphosphate aldolase, glycosomal (Trypanosoma brucei brucei); assay: Protection of inhibitory activity by HBP against Trypanosoma brucei aldolase at 1 mM after 15 min; set-up: scale not given: the % may be the effect or the level left
[14] = target: T1, Fructose-bisphosphate aldolase, glycosomal (Trypanosoma brucei brucei); assay: Inhibitory activity against mutated recombinant Trypanosoma brucei aldolase K116M
[15] = target: T1, Fructose-bisphosphate aldolase, glycosomal (Trypanosoma brucei brucei); assay: Protection of inhibitory activity by FBP against Trypanosoma brucei aldolase at 10 mM after 15 min; set-up: scale not given: the % may be the effect or the level left
[16] = target: T1, Fructose-bisphosphate aldolase, glycosomal (Trypanosoma brucei brucei); assay: Protection of inhibitory activity by HBP against Trypanosoma brucei aldolase at 1 mM after 5 min; set-up: scale not given: the % may be the effect or the level left
[17] = target: T1, Fructose-bisphosphate aldolase, glycosomal (Trypanosoma brucei brucei); assay: Protection of inhibitory activity by DHAP against Trypanosoma brucei aldolase at 1 mM after 5 min; set-up: scale not given: the % may be the effect or the level left
[18] = target: T1, Fructose-bisphosphate aldolase, glycosomal (Trypanosoma brucei brucei); assay: Residual activity against Trypanosoma brucei class1 Aldolase at 0.02 mM after 15 min
[19] = target: T1, Fructose-bisphosphate aldolase, glycosomal (Trypanosoma brucei brucei); assay: Protection of inhibitory activity by DHAP against Trypanosoma brucei aldolase at 0.25 mM after 15 min; set-up: scale not given: the % may be the effect or the level left
[20] = target: T2, Fructose-bisphosphate aldolase A (Oryctolagus cuniculus); assay: Residual activity against rabbit muscle class1 Aldolase at 0.1 mM after 5 min; details: Muscle tissue
[21] = target: T1, Fructose-bisphosphate aldolase, glycosomal (Trypanosoma brucei brucei); assay: Protection of inhibitory activity by DHAP against Trypanosoma brucei aldolase at 1 mM after 15 min; set-up: scale not given: the % may be the effect or the level left
[22] = target: T1, Fructose-bisphosphate aldolase, glycosomal (Trypanosoma brucei brucei); assay: Protection of inhibitory activity by DHAP against Trypanosoma brucei aldolase at 0.25 mM after 5 min; set-up: scale not given: the % may be the effect or the level left
[23] = target: T1, Fructose-bisphosphate aldolase, glycosomal (Trypanosoma brucei brucei); assay: Protection of inhibitory activity by FBP against Trypanosoma brucei aldolase at 1 mM after 5 min; set-up: scale not given: the % may be the effect or the level left
[24] = target: T1, Fructose-bisphosphate aldolase, glycosomal (Trypanosoma brucei brucei); assay: Protection of inhibitory activity by DHAP against Trypanosoma brucei aldolase at 10 mM after 15 min; set-up: scale not given: the % may be the effect or the level left
[25] = target: T1, Fructose-bisphosphate aldolase, glycosomal (Trypanosoma brucei brucei); assay: Protection of inhibitory activity by DHAP against Trypanosoma brucei aldolase at 10 mM after 5 min; set-up: scale not given: the % may be the effect or the level left
[26] = target: T1, Fructose-bisphosphate aldolase, glycosomal (Trypanosoma brucei brucei); assay: Protection of inhibitory activity by FBP against Trypanosoma brucei aldolase at 1 mM after 15 min; set-up: scale not given: the % may be the effect or the level left
[27] = target: T1, Fructose-bisphosphate aldolase, glycosomal (Trypanosoma brucei brucei); assay: Residual activity against Trypanosoma brucei class1 Aldolase at 100 uM after 15 min; in short: as §1
[28] = target: T2, Fructose-bisphosphate aldolase A (Oryctolagus cuniculus); assay: Residual activity against rabbit muscle class1 Aldolase at 1 mM after 5 min; details: Muscle tissue
[29] = target: T1, Fructose-bisphosphate aldolase, glycosomal (Trypanosoma brucei brucei); assay: Protection of inhibitory activity by HBP against Trypanosoma brucei aldolase at 0.1 mM after 15 min; set-up: scale not given: the % may be the effect or the level left
[30] = target: T1, Fructose-bisphosphate aldolase, glycosomal (Trypanosoma brucei brucei); assay: Residual activity against Trypanosoma brucei class1 Aldolase at 0.02 mM after 5 min
[31] = target: T1, Fructose-bisphosphate aldolase, glycosomal (Trypanosoma brucei brucei); assay: Protection of inhibitory activity by DHAP against Trypanosoma brucei aldolase at 0.5 mM after 15 min; set-up: scale not given: the % may be the effect or the level left
[32] = target: Fructose-bisphosphate aldolase B (Homo sapiens) (UniProt P05062); assay: Residual activity against human liver class1 Aldolase at 100 uM after 15 min
Fructose-bisphosphate aldolase B (Homo sapiens), sequence (P05062 whole entry, looked up): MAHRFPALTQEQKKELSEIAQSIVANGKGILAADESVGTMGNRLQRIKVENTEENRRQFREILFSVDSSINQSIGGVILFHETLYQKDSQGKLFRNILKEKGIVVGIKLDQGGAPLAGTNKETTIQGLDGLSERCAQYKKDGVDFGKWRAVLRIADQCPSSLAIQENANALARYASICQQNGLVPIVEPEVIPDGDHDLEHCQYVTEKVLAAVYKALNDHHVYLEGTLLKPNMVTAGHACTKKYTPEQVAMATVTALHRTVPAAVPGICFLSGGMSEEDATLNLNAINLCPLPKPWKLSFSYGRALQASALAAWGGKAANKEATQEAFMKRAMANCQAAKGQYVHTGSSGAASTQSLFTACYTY

## O=Cc1c(O)ccc2cc(OP(=O)(O)O)ccc12
[1]
  Activity: < 20%
[2]
  Activity: 100%
[3]
  Activity: 100%
[4]
  Activity: 80%
[5]
  Activity: 100%
[6]
  Activity: 100%
[7]
  Activity: 100%
[8]
  Activity: 63%
[9]
  Activity: 30%
[10]
  Ki: 23 µM
[11]
  Activity: 0%
[12]
  Activity: 15%
[13]
  Activity: 100%
[14]
  inhibition: inactive
[15]
  Activity: 89%
[16]
  Activity: 100%
[17]
  Activity: 60%
[18]
  Activity: 50%
[19]
  Activity: 48%
[20]
  Activity: 100%
[21]
  Activity: 52%
[22]
  Activity: 56%
[23]
  Activity: 80%
[24]
  Activity: 70%
[25]
  Activity: 80%
[26]
  Activity: 51%
[27]
  Activity: < 0.5%
[28]
  Activity: 80%
[29]
  Activity: 100%
[30]
  Activity: 75%
[31]
  Activity: 44%
[32]
  Activity: 100%
